Consider four molecules from ChEMBL document CHEMBL3272012, “5-(Tetradecyloxy)-2-furancarboxylic acid and related hypolipidemic fatty acid-like alkyloxyarylcarboxylic acids” (J Med Chem, 1977).

SMILES strings stand for the structures.

In data set [1] the test system is Rattus norvegicus. Nature of the data set: Hypolipidemic activity in Wistar rat assessed as reduction in plasma cholesterol level at 351 umol/kg/day administered through diet for 4 days. Type of data set: functional. To be noted: 96 h. In outline:
(§1)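 Young male Wistar rats, 170-190 g at start, in groups of six, given compound mixed into Purina Lab Chow ad libitum for 4 or 10 days as stated. Daily dose was calculated from food consumption and body weight. Plasma was taken by cardiac puncture at the end and cholesterol measured by automated procedure. Results are % reduction versus a concurrent untreated control group, with Student's t test.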

Data set [2] deals with Rattus norvegicus. In words: Hypolipidemic activity in Wistar rat assessed as reduction in plasma triglyceride level at 351 umol/kg/day administered through diet for 4 days. Type of data set: functional. The conditions noted are these: 96 h. The gist of the method:
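Young male Wistar rats, 170-190 g at start, six per group, given compound mixed into Purina Lab Chow, fed ad libitum for 4 or 10 days. Daily dose calculated from food consumption and body weight. Rats bled by cardiac puncture at end of treatment. Plasma triglycerides determined by automated procedure. Expressed as percent reduction versus a concurrent untreated control group, Student's t test.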

In data set [3] the test system is Rattus norvegicus. In words: Increase in cholesterol level in Wistar rat liver at 351 umol/kg/day administered through diet for 4 days. To be noted: in vivo, po, 96 h. Type of data set: ADME, organism-based.
Data set [4] deals with Rattus norvegicus. In words: Increase in liver weight in Wistar rat at 351 umol/kg/day administered through diet for 4 days. To be noted: in vivo, po, 96 h. Type of data set: ADME, organism-based.
The subject of data set [5] is Rattus norvegicus. In words: Hypolipidemic activity in Wistar rat assessed as reduction in plasma cholesterol level at 319 umol/kg/day administered through diet for 4 days. Type of data set: functional. To be noted: 96 h. The gist of the method: as §1
In data set [6] the test system is Rattus norvegicus. Nature of the data set: Hypolipidemic activity in Wistar rat assessed as reduction in plasma triglyceride level at 319 umol/kg/day administered through diet for 4 days. Type of data set: functional. To be noted: 96 h. In outline: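 Young male Wistar rats, 170-190 g initial weight, six per group, fed drug mixed thoroughly into Purina Lab Chow ad libitum for the stated days; daily dose calculated from food consumption and body weight. Bled by cardiac puncture at end; plasma cholesterol and triglycerides by automated procedures, expressed as percent reduction versus simultaneous untreated controls; Student's t test.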

The subject of data set [7] is Rattus norvegicus. In words: Increase in cholesterol level in Wistar rat liver at 319 umol/kg/day administered through diet for 4 days. Type of data set: ADME, organism-based. To be noted: in vivo, po, 96 h.
Data set [8] relates to Rattus norvegicus. Nature of the data set: Increase in liver weight in Wistar rat at 319 umol/kg/day administered through diet for 4 days. The conditions noted are these: in vivo, po, 96 h. Type of data set: ADME, organism-based.
In data set [9] the test system is Rattus norvegicus. Nature of the data set: Hypolipidemic activity in Wistar rat assessed as reduction in plasma cholesterol level at 403 umol/kg/day administered through diet for 4 days. Type of data set: functional. To be noted: 96 h. In outline: as §1
Data set [10] deals with Rattus norvegicus. Nature of the data set: Hypolipidemic activity in Wistar rat assessed as reduction in plasma triglyceride level at 403 umol/kg/day administered through diet for 4 days. Type of data set: functional. To be noted: 96 h.
In data set [11] the test system is Rattus norvegicus. In words: Increase in cholesterol level in Wistar rat liver at 403 umol/kg/day administered through diet for 4 days. The conditions noted are these: in vivo, po, 96 h. Type of data set: ADME, organism-based.
Data set [12] deals with Rattus norvegicus. In words: Increase in liver weight in Wistar rat at 403 umol/kg/day administered through diet for 4 days. Type of data set: ADME, organism-based. To be noted: in vivo, po, 96 h.
For data set [13], the system named is Rattus norvegicus. Nature of the data set: Hypolipidemic activity in Wistar rat assessed as reduction in plasma cholesterol level at 443 umol/kg/day administered through diet for 4 days. Type of data set: functional. To be noted: 96 h. In outline:
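Young male Wistar rats, 170-190 g initial weight, groups of six, given compound mixed thoroughly into Purina Lab Chow ad libitum for 4 or 10 days as stated. Daily dose calculated from food consumption and body weight. Bled by cardiac puncture at end of treatment; plasma cholesterol measured by automated procedure. Expressed as percent reduction versus simultaneous untreated control group; Student's t test.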

Data set [14] relates to Rattus norvegicus. In words: Hypolipidemic activity in Wistar rat assessed as reduction in plasma triglyceride level at 443 umol/kg/day administered through diet for 4 days. Type of data set: functional. The conditions noted are these: 96 h. In outline:
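Young male Wistar rats (initial weight 170-190 g), groups of six, fed compound mixed into Purina Lab Chow ad libitum for 4 or 10 days; daily dose calculated from food consumption and body weight. Bled by cardiac puncture; plasma cholesterol and triglycerides by automated procedures; percent reduction versus simultaneous untreated controls, Student's t test.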

The subject of data set [15] is Rattus norvegicus. Nature of the data set: Increase in liver weight in Wistar rat at 443 umol/kg/day administered through diet for 4 days. Type of data set: ADME, organism-based. To be noted: in vivo, po, 96 h.
Data set [16] has as its system Rattus norvegicus. Nature of the data set: Increase in cholesterol level in Wistar rat liver at 443 umol/kg/day administered through diet for 4 days. Type of data set: ADME, organism-based. The conditions noted are these: in vivo, po, 96 h.

What is called inhibition in vivo is the relative decrease from the control value, in per cent.

For the molecule `CCCCCCCC/C=C/CCCCCCCCOc1ccc(C(=O)O)o1`, the values for the inhibition in vivo at 351 µmol/kg with Rattus norvegicus [1] and in the data set with Rattus norvegicus [2] were 4% and 26%, respectively. In addition, the values for the Activity in the data set on Rattus norvegicus [3] and in the data set on Rattus norvegicus [4] were 11% and 0%, respectively.

For `CCCCCCCCCCCCCOc1ccc(C(=O)O)o1`, the inhibition in vivo at 319 µmol/kg in the data set on Rattus norvegicus [5] turned out to be 31%; in the data set with Rattus norvegicus [6] it was 6%. Further, the Activity with Rattus norvegicus [7] is given as 3%; in the data set on Rattus norvegicus [8], 15%.

Take `CCCCCCCCCCCCCCOc1ccc(C(=O)n2ccnc2)o1`: the inhibition in vivo at 403 µmol/kg in the data set on Rattus norvegicus [9] came to 22%; in the data set on Rattus norvegicus [10], 39%. The Activity in the data set with Rattus norvegicus [11] turned out to be 1%; with Rattus norvegicus [12] it was 14%.

For `CCCCCCCCCCCCCCOc1ccc(C(=O)OCC)o1`, the inhibition in vivo at 443 µmol/kg in the data set on Rattus norvegicus [13] is 30%; with Rattus norvegicus [14], 64%. The results for the Activity with Rattus norvegicus [15] and in the data set on Rattus norvegicus [16] were 6% and 0%, respectively.
